Data published in article PMC2635573 (Molecular pharmacology, 2008).
Read-outs that look alike come from different tables or passages of the source. Non-standard residues stand in square brackets, D forms with d. Residues, ends and D or L forms follow the SMILES beside them. *: point of attachment. X1 = COC1=CC(=O)N(C(=O)[C@@H](O*)C(C)C)[C@H]1Cc1ccccc1; NMe2Val = CC(C)[C@@H](C(=O)*)N(C)C; NMeV = CN[C@H](C(=O)O)C(C)C; Cbz = O=C(OCc1ccccc1)*; NHtBu = CC(C)(C)N*

What was measured:
CCRF-CEM leukemia cells = assay: cells; format: cell-based, human; details: for -fold difference in IC50 (+ BCPP versus − BCPP) / IC50: 24 h; for IC50: read-out: IC50 − BCPP
CCRF-CEM cells [1] = assay: [^3H]Tasidotin uptake and metabolism, CCRF-CEM cells; format: in vitro ADME, human; details: 0.1 μM [^3H]tasidotin, 16 h
Summary of the method: (§1)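 Log-phase cells at ~10⁶ cells/ml were given 0.1 μM [³H]test compound for 16 h (CA46 also 5 min). Cells were centrifuged, washed twice in PBS pH 7.2 and sonicated in water. Extracts were boiled 5 min, clarified, and precipitated with 3 volumes of ethanol. Radiolabel and protein were measured in supernatants and pellets. Supernatants in 0.1% TFA were run on C18 HPLC (10–60% acetonitrile, 10 min, 40°C) with in-line radioactivity detection and peak areas. Pellet label was taken as protein-incorporated proline.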

SR cells [2] = assay: Inhibition of cell growth, SR cells; format: cell-based, human; details: mean ± S.D.
Summary of the method: (§2)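 Suspension lines were grown in RPMI 1640 with 5% fetal bovine serum (10% for CA46) at 37°C in humidified 5% CO₂. Test compound was added in DMSO (0.1% final) at varying concentrations. Growth was measured as cell number with a particle counter, and the IC₅₀ was derived from it.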

[3] = tested on: Burkitt lymphoma CA46 cells; assay: Inhibition of growth of CA46 cells; format: cell-based, human
Summary of the method: as §2

HL-60 (TB) cells [4] = tested on: HL-60 (TB) cells
NCI/ADR-RES = details: multidrug resistant, P-glycoprotein expressing
[5] = tested on: CA46 Burkitt lymphoma cells; assay: [^3H]Tasidotin uptake and metabolism, CA46 cells; format: in vitro ADME, human; details: 0.1 μM [^3H]tasidotin
RPMI-8226 cells [6] = assay: [^3H]Tasidotin uptake and metabolism, RPMI-8226 cells; format: in vitro ADME, human; details: 0.1 μM [^3H]tasidotin, 16 h
Summary of the method: as §1

[7] = tested on: CA46, K-562, MOLT-4, and RPMI-8226; details: less sensitive cell lines, 0.1 μM [^3H]tasidotin, 16 h
K-562 cells [8] = assay: Inhibition of cell growth, K-562 cells; format: cell-based, human; details: mean ± S.D.
Summary of the method: as §2

MOLT-4 cells [9] = assay: [^3H]Tasidotin uptake and metabolism, MOLT-4 cells; format: in vitro ADME, human; details: 0.1 μM [^3H]tasidotin, 16 h
Summary of the method: as §1

RPMI-8226 cells [10] = assay: Inhibition of cell growth, RPMI-8226 cells; format: cell-based, human; details: mean ± S.D.
Summary of the method: as §2

[11] = tested on: SR, CCRF-CEM, and HL-60 (TB)
[12] = molecular target: purified bovine brain tubulin (Bos taurus, UniProt P81947+Q6B856); assay: Inhibition of tubulin assembly; format: biochemical
Chain of purified bovine brain tubulin (P81947 whole entry): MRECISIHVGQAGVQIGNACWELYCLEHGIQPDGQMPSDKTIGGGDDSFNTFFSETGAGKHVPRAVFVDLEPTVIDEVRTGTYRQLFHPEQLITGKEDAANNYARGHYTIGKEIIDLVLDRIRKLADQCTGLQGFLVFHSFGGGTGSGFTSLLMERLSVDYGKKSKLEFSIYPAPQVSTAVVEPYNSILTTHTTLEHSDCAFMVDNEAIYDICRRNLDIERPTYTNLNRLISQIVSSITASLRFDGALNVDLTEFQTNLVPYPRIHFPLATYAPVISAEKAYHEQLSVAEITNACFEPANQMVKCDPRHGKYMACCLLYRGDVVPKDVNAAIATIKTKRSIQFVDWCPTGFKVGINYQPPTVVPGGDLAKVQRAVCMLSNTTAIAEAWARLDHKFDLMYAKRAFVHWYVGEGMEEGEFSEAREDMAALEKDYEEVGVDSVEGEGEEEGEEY
Chain of purified bovine brain tubulin (Q6B856 whole entry): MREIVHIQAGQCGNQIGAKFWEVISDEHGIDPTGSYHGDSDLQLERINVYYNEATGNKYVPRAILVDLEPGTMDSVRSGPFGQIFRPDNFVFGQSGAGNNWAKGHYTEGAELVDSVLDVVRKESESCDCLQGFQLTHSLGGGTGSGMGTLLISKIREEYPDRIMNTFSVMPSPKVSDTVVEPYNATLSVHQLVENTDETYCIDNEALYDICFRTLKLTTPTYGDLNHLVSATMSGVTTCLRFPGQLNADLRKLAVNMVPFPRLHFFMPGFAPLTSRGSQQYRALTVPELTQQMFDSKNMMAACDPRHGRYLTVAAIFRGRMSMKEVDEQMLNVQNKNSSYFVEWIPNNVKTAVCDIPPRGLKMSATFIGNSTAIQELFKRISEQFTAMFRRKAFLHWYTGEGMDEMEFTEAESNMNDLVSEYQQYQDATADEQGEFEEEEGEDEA

SR cells [13] = assay: [^3H]Tasidotin uptake and metabolism, SR cells; format: in vitro ADME, human; details: 0.1 μM [^3H]tasidotin, 16 h
Summary of the method: as §1

[14] = tested on: SR, CCRF-CEM, and HL-60 (TB); remark: listed apart in the source
HL-60 (TB) cells [15] = tested on: HL-60 (TB) cells; remark: listed apart in the source
K-562 cells [16] = assay: [^3H]Tasidotin uptake and metabolism, K-562 cells; format: in vitro ADME, human; details: 0.1 μM [^3H]tasidotin, 16 h
Summary of the method: as §1

[17] = tested on: CA46, K-562, MOLT-4, and RPMI-8226
CCRF-CEM cells [18] = assay: Inhibition of cell growth, CCRF-CEM cells; format: cell-based, human; details: mean ± S.D.
Summary of the method: as §2

MOLT-4 cells [19] = assay: Inhibition of cell growth, MOLT-4 cells; format: cell-based, human; details: mean ± S.D.
Summary of the method: as §2

P-glycoprotein = details: ref Aherne et al., 1996; cited from earlier work
[20] = read-out: IC50 Growth of CA46 Cells, 48-h incubation at 37°C, increase in cell number
[21] = 16 h, % of supernatant radiolabel

In the case of COc1ccc(/C=C\c2cc(OC)c(OC)c(OC)c2)cc1O [Combretastatin A-4], the “Effect of BCPP on the inhibition of CCRF-CEM cell growth by the drug” value (CCRF-CEM leukemia cells; CCRF-CEM cells, 12.5 μM BCPP) is reported as “no effect”, the “-fold difference in IC50 (+ BCPP versus − BCPP)” value (shortened to “-fold difference in IC50”) (CCRF-CEM leukemia cells; CCRF-CEM cells, 12.5 μM BCPP) is reported as 0.8 -fold and the IC50 (CCRF-CEM leukemia cells; Homo sapiens, CCRF-CEM) is reported as 2.3 ± 0.3 nM.
For CC(C)[C@H](NC(=O)[C@H](C(C)C)N(C)C)C(=O)N(C)[C@H](C(=O)N1CCC[C@H]1C(=O)N1CCC[C@H]1C(=O)NC(C)(C)C)C(C)C [Tasidotin] (NMe2Val-V[NMeV]PP-NHtBu), the “Free Proline in Supernatant” value (CCRF-CEM cells [1]) was 11.5 fmol / μg cell protein, the “Total Proline in Supernatant (All Forms)” value (CCRF-CEM cells [1]) was 52 ± 4% and the “Total Tasidotin-Derived Proline (Total Tasidotin Uptake)” value (“Total Tasidotin-Derived Proline” below) (CCRF-CEM cells [1]) was 24 ± 9 fmol / μg cell protein. The “Free Proline in Supernatant” value (CCRF-CEM cells [1]; % of supernatant radiolabel) was 48%, the “Proline in P5 in Supernatant” value (CCRF-CEM cells [1]; % of supernatant radiolabel) was 62 ± 10% and the “-fold difference in IC50” value (CCRF-CEM leukemia cells; CCRF-CEM cells, 12.5 μM BCPP) was 30 -fold. It also gave an IC50 (CCRF-CEM leukemia cells; CCRF-CEM cells, without BCPP, cell number) of 40 ± 10 nM, an IC50 (SR cells [2]) of 20 ± 1 nM and an IC50 ([3]; CA46 cells (Table 2), mean ± S.D.) of 100 ± 5 nM. The IC50 [3, 20] was 100 ± 5 nM, the IC50 (MDA-MB-435 line) was 4 nM and the IC50 (HL-60 (TB) cells [4]) was 36 ± 6 nM. The IC50 (NCI/ADR-RES) was over 1000 nM, the “Soluble intracellular radiolabel remaining as tasidotin” value ([5]; 5 min) was “Approximately 48%” and the “Soluble intracellular radiolabel with the mobility of P5” value ([5]; 5 min) was “approximately 17%”. The “Soluble radiolabel that had undergone further metabolism (unbound proline peak)” value ([5]; 5 min) was “approximately 35%”, the “Free Proline in Supernatant” value ([5]; 16 h) was 2.8 fmol / μg cell protein and the “Proline from Pellets” value ([5]; 16 h) was 7.1 fmol / μg cell protein. The “Total Proline in Supernatant (All Forms)” value ([5]; 16 h) was 41 ± 1%, the “Total Tasidotin-Derived Proline” value ([5]; 16 h) was 12 ± 0.6 fmol / μg cell protein and the “Free Proline in Supernatant” value [5, 21] was 58%. For the same compound, the “Proline in P5 in Supernatant” value [5, 21] was 42 ± 10%, the “Radiolabel in the unbound proline peak” value ([5]; 96 h) was “approximately 38%” and the “Radiolabel remaining as tasidotin” value ([5]; 96 h) was “approximately 6%”. The “Total radiolabel with the mobility of P5” value ([5]; 96 h) was “approximately 56%”, the “Free Proline in Supernatant” value (RPMI-8226 cells [6]) was 1.6 fmol / μg cell protein and the “Proline from Pellets” value (RPMI-8226 cells [6]) was 5.8 fmol / μg cell protein. For the same compound, the “Total Proline in Supernatant (All Forms)” value (RPMI-8226 cells [6]) was 31 ± 5%, the “Total Tasidotin-Derived Proline” value (RPMI-8226 cells [6]) was 8.4 ± 3 fmol / μg cell protein and the “Free Proline in Supernatant” value (RPMI-8226 cells [6]; % of supernatant radiolabel) was 61%. For the same compound, the “Proline in P5 in Supernatant” value (RPMI-8226 cells [6]; % of supernatant radiolabel) was 39 ± 5%, the “Share of total uptake as P5, average” value [7] was 16% and the “Share of total uptake as proline, average” value [7] was 84%. For the same compound, the “Total uptake, average” value [7] was 12 fmol/μg of cell protein, the IC50 (K-562 cells [8]) was 230 ± 30 nM and the “Free Proline in Supernatant” value (MOLT-4 cells [9]) was 3.5 fmol / μg cell protein. The “Proline from Pellets” value (MOLT-4 cells [9]) was 7.0 fmol / μg cell protein, the “Total Proline in Supernatant (All Forms)” value (MOLT-4 cells [9]) was 46 ± 7% and the “Total Tasidotin-Derived Proline” value (MOLT-4 cells [9]) was 13 ± 3 fmol / μg cell protein. The “Free Proline in Supernatant” value (MOLT-4 cells [9]; % of supernatant radiolabel) was 59%, the “Proline in P5 in Supernatant” value (MOLT-4 cells [9]; % of supernatant radiolabel) was 41 ± 9% and the IC50 (RPMI-8226 cells [10]) was 300 ± 20 nM. It also gave an IC50 (HS 578-T line) of 200 nM, an IC50 [11] of 20 to 36 nM and an IC50 [12] of 10000 ± 400 nM. The “Fold less active as inhibitor of tubulin assembly than dolastatin 10” value ([12]; ratio of tubulin assembly IC50 values) was “more than 12 -fold”, the “Free Proline in Supernatant” value (SR cells [13]) was 5.0 fmol / μg cell protein and the “Proline from Pellets” value (SR cells [13]) was 9.8 fmol / μg cell protein. For the same compound, the “Total Proline in Supernatant (All Forms)” value (SR cells [13]) was 51 ± 9%, the “Total Tasidotin-Derived Proline” value (SR cells [13]) was 20 ± 5 fmol / μg cell protein and the “Free Proline in Supernatant” value (SR cells [13]; % of supernatant radiolabel) was 49%. For the same compound, the “Proline in P5 in Supernatant” value (SR cells [13]; % of supernatant radiolabel) was 51 ± 7%, the “Intracellular P5” value [14] was 5.2-7.7 fmol/μg cell protein and the “Share of total uptake as P5, average” value [14] was 29%. The “Share of total uptake as proline, average” value [14] was 71%, the “Proline from Pellets” value (HL-60 (TB) cells [15]) was 12.4 fmol / μg cell protein and the “Total Proline in Supernatant (All Forms)” value (HL-60 (TB) cells [15]) was 54 ± 10%. The “Total Tasidotin-Derived Proline” value (HL-60 (TB) cells [15]) was 27 ± 3 fmol / μg cell protein, the “Free Proline in Supernatant” value (K-562 cells [16]) was 4.2 fmol / μg cell protein and the “Proline from Pellets” value (K-562 cells [16]) was 9.0 fmol / μg cell protein. For the same compound, the “Total Proline in Supernatant (All Forms)” value (K-562 cells [16]) was 42 ± 9%, the “Total Tasidotin-Derived Proline” value (K-562 cells [16]) was 15.5 ± 2 fmol / μg cell protein and the “Free Proline in Supernatant” value (K-562 cells [16]; % of supernatant radiolabel) was 64%. The “Proline in P5 in Supernatant” value (K-562 cells [16]; % of supernatant radiolabel) was 36 ± 6%, the IC50 [17] was 100 to 300 nM and the IC50 (CCRF-CEM cells [18]) was 30 ± 7 nM. It also gave an IC50 (MOLT-4 cells [19]) of 230 ± 30 nM.
For CC[C@H](C)[C@@H]([C@@H](CC(=O)N1CCC[C@H]1[C@H](OC)[C@@H](C)C(=O)N[C@@H](Cc1ccccc1)c1nccs1)OC)N(C)C(=O)[C@@H](NC(=O)[C@H](C(C)C)N(C)C)C(C)C [Dolastatin 10, reference compound], the IC50 [3, 20] was 0.03 nM and the IC50 [12] was 800 ± 100 nM.
In the case of O=C[C@@H]1CCCN1C(=O)[C@@H]1CCCN1C(=O)OCc1ccccc1 [BCPP, N-benzyloxycarbonylprolylprolinal] (Cbz-Pro-Pro-aldehyde), the “Effect of BCPP itself on the growth of the cells” value (CCRF-CEM leukemia cells; CCRF-CEM cells, 12.5 μM BCPP) is reported as “negligible effects”.
For CN(Cc1cnc2nc(N)nc(N)c2n1)c1ccc(C(=O)N[C@@H](CCC(=O)O)C(=O)O)cc1 [Methotrexate], the “Effect of BCPP on the inhibition of CCRF-CEM cell growth by the drug” value (CCRF-CEM leukemia cells; CCRF-CEM cells, 12.5 μM BCPP) was “no effect”, the “-fold difference in IC50” value (CCRF-CEM leukemia cells; CCRF-CEM cells, 12.5 μM BCPP) was 1.1 -fold and the IC50 (CCRF-CEM leukemia cells; Homo sapiens, CCRF-CEM) was 7.3 ± 0.8 nM.
In the case of COC1=CC(=O)N(C(=O)[C@@H](OC(=O)[C@@H]2CCCN2C(=O)[C@@H]2CCCN2C(=O)[C@H](C(C)C)N(C)C(=O)[C@@H](NC(=O)[C@H](C(C)C)N(C)C)C(C)C)C(C)C)[C@H]1Cc1ccccc1 [Dolastatin 15, reference compound] (NMe2Val-V[NMeV]PP-X1), the IC50 [3, 20] is given as 3 nM, the P-glycoprotein substrate (P-glycoprotein) is given as “P-glycoprotein substrate” and the IC50 [12] is given as 5600 ± 900 nM.
